Reference: ChEMBL document CHEMBL1158444 (J Med Chem, 2009)
Activity calls are given as the source filed them. No cut-off for these calls is given here.

What was measured:
[1] = Apparent oral clearance in Sprague-Dawley rat at 10 mg/kg, ip; assay type: ADME, organism-based; set-up: dose 10 mg/kg; settings: in vivo
In short: (§1)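 Rats dosed intraperitoneally at 10mg/kg with the hydrochloride salt, given as an aqueous microsuspension containing 10% tween 80. Compound levels in brain and plasma were measured at 0.5, 1 and 8 h after administration.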

[2] = biological target: Metabotropic glutamate receptor 2 (Homo sapiens) (UniProt Q14416); test: Activity at human mGluR2
Sequence of Metabotropic glutamate receptor 2 (Homo sapiens) (Q14416 19-872 limits assumed): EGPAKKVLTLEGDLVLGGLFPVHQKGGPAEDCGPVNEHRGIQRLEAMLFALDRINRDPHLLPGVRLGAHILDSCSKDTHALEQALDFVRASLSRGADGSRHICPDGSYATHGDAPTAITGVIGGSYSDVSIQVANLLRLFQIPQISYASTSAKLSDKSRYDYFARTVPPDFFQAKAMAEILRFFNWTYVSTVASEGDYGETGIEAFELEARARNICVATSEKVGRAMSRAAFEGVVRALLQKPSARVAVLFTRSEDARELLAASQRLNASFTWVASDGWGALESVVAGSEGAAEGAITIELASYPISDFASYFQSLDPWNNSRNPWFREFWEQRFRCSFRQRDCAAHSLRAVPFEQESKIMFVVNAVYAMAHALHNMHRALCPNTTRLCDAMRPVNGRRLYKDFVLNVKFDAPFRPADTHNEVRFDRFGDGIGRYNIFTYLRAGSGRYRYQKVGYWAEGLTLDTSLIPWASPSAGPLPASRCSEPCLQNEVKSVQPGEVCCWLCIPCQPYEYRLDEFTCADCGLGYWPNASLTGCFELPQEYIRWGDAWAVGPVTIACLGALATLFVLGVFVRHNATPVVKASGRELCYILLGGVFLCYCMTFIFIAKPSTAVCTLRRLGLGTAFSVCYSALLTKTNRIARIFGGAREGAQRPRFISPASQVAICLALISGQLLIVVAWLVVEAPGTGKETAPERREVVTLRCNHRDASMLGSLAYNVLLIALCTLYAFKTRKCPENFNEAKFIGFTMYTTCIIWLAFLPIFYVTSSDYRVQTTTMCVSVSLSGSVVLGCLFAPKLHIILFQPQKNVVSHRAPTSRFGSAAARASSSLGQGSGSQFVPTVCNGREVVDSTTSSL

Plasma [3] = test: AUC in Sprague-Dawley rat plasma at 10 mg/kg, ip; assay type: ADME, organism-based; set-up: dose 10 mg/kg, route intraperitoneal; settings: in vivo
[4] = Cmax in Sprague-Dawley rat brain at 10 mg/kg, ip; assay type: ADME, organism-based; set-up: dose 10 mg/kg, route intraperitoneal; in short: as §1
[5] = biological target: Metabotropic glutamate receptor 5 (Homo sapiens) (UniProt P41594); test: Activity at human mGluR5
Sequence of Metabotropic glutamate receptor 5 (Homo sapiens) (P41594 21-1212 limits assumed): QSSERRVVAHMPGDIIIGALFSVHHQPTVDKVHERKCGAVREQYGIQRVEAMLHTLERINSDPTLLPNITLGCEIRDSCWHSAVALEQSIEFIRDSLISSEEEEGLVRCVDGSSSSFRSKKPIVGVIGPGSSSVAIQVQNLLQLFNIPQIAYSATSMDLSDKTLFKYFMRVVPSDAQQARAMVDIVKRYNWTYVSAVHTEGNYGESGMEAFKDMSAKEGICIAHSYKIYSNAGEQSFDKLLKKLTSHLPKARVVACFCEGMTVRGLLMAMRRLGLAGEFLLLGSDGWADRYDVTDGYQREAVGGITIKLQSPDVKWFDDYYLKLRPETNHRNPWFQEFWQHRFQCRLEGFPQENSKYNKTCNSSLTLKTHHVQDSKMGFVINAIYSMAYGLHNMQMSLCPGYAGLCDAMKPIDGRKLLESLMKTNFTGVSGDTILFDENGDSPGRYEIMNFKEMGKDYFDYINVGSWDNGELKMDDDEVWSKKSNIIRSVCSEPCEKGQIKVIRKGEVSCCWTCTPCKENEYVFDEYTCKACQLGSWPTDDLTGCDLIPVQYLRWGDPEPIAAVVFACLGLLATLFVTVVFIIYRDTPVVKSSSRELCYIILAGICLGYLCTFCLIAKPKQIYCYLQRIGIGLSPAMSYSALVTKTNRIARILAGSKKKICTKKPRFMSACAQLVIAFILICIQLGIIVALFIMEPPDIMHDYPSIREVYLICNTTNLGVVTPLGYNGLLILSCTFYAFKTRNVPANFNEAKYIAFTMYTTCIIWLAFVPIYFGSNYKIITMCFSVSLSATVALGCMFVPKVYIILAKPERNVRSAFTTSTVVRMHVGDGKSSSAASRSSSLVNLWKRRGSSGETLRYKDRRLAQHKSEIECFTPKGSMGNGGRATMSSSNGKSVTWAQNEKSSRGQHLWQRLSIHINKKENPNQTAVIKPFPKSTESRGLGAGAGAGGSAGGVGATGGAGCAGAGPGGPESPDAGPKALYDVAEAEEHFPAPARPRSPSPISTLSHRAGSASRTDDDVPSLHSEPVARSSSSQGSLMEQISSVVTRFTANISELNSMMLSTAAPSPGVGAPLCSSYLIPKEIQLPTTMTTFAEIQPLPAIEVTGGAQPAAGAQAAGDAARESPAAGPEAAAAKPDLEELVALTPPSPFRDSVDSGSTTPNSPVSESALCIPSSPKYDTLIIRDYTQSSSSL

[6] = biological target: Metabotropic glutamate receptor 7 (Homo sapiens) (UniProt Q14831); test: Activity at human mGluR7
Sequence of Metabotropic glutamate receptor 7 (Homo sapiens) (Q14831 whole entry): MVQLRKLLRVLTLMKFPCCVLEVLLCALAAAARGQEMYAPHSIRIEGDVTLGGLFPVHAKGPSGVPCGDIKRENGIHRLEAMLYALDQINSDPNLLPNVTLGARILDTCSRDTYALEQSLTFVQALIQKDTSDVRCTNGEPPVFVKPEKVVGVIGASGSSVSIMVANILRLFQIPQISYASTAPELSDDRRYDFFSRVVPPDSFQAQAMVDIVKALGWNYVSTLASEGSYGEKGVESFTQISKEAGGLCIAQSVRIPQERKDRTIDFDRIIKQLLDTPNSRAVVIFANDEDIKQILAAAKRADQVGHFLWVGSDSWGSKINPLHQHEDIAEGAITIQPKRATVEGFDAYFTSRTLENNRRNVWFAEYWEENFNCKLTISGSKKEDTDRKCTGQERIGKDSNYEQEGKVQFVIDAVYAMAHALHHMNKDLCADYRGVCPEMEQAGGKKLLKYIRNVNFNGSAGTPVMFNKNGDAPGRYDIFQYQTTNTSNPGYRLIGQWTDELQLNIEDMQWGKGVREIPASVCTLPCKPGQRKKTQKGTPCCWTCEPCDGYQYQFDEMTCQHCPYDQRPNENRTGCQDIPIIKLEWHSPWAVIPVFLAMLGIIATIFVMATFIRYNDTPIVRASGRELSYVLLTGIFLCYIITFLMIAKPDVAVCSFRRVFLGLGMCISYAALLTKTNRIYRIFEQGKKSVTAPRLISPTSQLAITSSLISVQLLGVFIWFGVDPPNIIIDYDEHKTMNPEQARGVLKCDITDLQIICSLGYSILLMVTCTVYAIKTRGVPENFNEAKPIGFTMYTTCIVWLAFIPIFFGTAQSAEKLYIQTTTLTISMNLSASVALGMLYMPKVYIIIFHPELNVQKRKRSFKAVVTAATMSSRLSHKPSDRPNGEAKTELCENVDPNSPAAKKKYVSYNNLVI

[7] = Metabolic stability in human liver microsomes after 1 hr; assay type: ADME, Microsome; settings: read-out: Stability
Plasma [8] = test: Half life in Sprague-Dawley rat plasma at 10 mg/kg, ip; assay type: ADME, organism-based; set-up: dose 10 mg/kg, route intraperitoneal; settings: in vivo; in short: as §1
[9] = biological target: T1, Metabotropic glutamate receptor 4 (Homo sapiens, UniProt Q14833); test: Activity at human mGluR4 receptor expressed in CHO cells assessed as effect on calcium mobilization relative to glutamate; assay type: functional, cell-based
T1 sequence (Q14833 whole entry): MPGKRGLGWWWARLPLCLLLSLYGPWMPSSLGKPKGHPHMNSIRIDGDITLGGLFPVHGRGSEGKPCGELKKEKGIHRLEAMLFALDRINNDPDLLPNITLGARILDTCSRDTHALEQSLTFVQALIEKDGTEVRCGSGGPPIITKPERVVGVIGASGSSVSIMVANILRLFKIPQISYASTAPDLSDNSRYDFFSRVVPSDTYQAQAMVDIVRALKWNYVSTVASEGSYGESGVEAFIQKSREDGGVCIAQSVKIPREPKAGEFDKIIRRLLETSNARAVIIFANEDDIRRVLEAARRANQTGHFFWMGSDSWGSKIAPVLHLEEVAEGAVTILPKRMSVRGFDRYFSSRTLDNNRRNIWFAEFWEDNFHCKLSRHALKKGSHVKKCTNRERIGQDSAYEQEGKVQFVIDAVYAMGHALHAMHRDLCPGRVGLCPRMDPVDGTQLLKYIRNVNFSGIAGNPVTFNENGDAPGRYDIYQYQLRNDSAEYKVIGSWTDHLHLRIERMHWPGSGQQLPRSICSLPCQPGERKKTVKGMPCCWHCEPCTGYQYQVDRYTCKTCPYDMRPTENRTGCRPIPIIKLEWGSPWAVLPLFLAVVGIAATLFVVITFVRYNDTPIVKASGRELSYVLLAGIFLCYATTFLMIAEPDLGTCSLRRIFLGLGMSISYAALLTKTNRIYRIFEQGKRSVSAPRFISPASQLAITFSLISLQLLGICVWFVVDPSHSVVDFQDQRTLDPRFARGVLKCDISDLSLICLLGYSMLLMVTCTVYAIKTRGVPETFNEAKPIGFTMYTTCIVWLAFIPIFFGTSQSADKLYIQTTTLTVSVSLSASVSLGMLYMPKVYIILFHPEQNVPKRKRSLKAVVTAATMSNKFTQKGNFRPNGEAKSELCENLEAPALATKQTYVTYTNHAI

Plasma [10] = test: Fraction unbound in human plasma by at […]; assay type: ADME, cell-free
[11] = biological target: Metabotropic glutamate receptor 4 (Rattus norvegicus) (UniProt P31423); test: Activity at rat mGluR4 receptor expressed in HEK293 cells assessed as effect on thallium flux relative to glutamate; assay type: cell-based
[12] = Metabolic stability in rat liver microsomes after 1 hr; assay type: ADME, Microsome; settings: read-out: Stability
Plasma [13] = test: Cmax in Sprague-Dawley rat plasma at 10 mg/kg, ip; assay type: ADME, organism-based; set-up: dose 10 mg/kg, route intraperitoneal; settings: in vivo
[14] = biological target: Metabotropic glutamate receptor 1 (Homo sapiens) (UniProt Q13255); test: Activity at human mGluR1
Plasma [15] = test: Fraction unbound in rat plasma by at […]; assay type: ADME, cell-free
[16] = AUC in Sprague-Dawley rat brain at 10 mg/kg, ip; assay type: ADME, organism-based; set-up: dose 10 mg/kg, route intraperitoneal; in short: as §1
Brain = test: Half life in Sprague-Dawley rat brain at 10 mg/kg, ip; assay type: ADME, organism-based; set-up: dose 10 mg/kg, route intraperitoneal; settings: in vivo; in short: as §1
[17] = biological target: Metabotropic glutamate receptor 3 (Homo sapiens) (UniProt Q14832); test: Activity at human mGluR3
Sequence of Metabotropic glutamate receptor 3 (Homo sapiens) (Q14832 23-879 limits assumed): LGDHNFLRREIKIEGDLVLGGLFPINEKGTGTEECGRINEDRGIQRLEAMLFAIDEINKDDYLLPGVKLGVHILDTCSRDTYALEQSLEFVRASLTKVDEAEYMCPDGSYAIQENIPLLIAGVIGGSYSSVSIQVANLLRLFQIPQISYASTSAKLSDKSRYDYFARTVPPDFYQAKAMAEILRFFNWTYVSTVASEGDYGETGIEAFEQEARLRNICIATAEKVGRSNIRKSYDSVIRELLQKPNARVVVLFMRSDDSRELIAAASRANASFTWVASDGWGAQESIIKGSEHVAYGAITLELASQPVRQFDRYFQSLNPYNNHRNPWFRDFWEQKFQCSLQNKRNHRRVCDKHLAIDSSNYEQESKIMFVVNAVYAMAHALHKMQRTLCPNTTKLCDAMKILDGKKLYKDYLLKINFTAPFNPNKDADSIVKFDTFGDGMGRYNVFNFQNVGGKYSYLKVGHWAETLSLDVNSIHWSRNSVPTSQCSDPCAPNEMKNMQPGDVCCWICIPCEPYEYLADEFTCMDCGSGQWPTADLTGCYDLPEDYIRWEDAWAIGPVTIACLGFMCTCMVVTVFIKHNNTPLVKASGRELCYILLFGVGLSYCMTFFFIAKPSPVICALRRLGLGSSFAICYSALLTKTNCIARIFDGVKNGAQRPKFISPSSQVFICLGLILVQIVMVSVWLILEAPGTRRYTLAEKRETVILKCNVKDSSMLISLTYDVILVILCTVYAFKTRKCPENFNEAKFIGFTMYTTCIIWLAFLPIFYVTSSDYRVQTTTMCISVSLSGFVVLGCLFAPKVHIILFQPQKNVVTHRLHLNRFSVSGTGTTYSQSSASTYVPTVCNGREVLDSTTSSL

[18] = biological target: T1, Metabotropic glutamate receptor 4; test: Activity at human mGluR4 receptor expressed in CHO cells assessed as effect on calcium mobilization; assay type: functional, cell-based
[19] = biological target: Metabotropic glutamate receptor 4 (Rattus norvegicus, UniProt P31423); test: Activity at rat mGluR4 receptor expressed in HEK293 cells assessed as effect on thallium flux
[20] = biological target: T1, Metabotropic glutamate receptor 4; test: Activity at human mGluR4 expressed in CHO cells coexpressing Gqi5 protein assessed as fold shifting of glutamate-induced response to left at 30 uM; assay type: cell-based
[21] = biological target: Metabotropic glutamate receptor 4 (Rattus norvegicus) (UniProt P31423); test: Activity at rat mGluR4 expressed in HEK293 cells coexpressing Gqi5 protein assessed as fold shifting of glutamate-induced response to left at 30 uM; assay type: cell-based
[22] = biological target: Metabotropic glutamate receptor 8 (Homo sapiens) (UniProt O00222); test: Activity at human mGluR8 assessed as fold shifting of glutamate-induced response to left

Question: Which results are given for `O=C(Nc1cccc(OC(F)F)c1)c1ccccn1`?
Answer: CL/F [1]: 1420 mL/min/kg; Activity [2]: inactive; AUC (Plasma [3]): 99 ng·h/mL; Cmax [4]: 1680 ng/mL; Activity [5]: > 10 µM; Activity [6]: inactive; remaining at 1 h [7]: 2.4%; t1/2 (Plasma [8]): 15.6 min; Emax [9]: 235%; Fu (Plasma [10]): 4%; Emax [11]: 113%; remaining at 1 h [12]: 1.4%; Cmax (Plasma [13]): 188 ng/mL; Activity [14]: inactive; Fu (Plasma [15]): 5.8%; AUC [16]: 976 ng·h/mL; t1/2 (Brain): 23.4 min; Activity [17]: inactive

Question: Which Emax [9] does the source give for `O=C(Nc1ccc2c(c1)OCO2)c1ccccn1` here?
Answer: 90%

Question: And the EC50 [18]?
Answer: > 10000 nM

Question: And the Emax [11]?
Answer: 50%

Question: And the EC50 [19]?
Answer: 500 nM

Question: With `O=C(Nc1ccc(Cl)c(Cl)c1)c1ccc(-c2ccccc2)o1` as the compound, how does the EC50 [18] read?
Answer: > 10000 nM

Question: Which fold change (FC) [20] does the source give for `O=C(Nc1cccc(Cl)c1)c1ccco1` here?
Answer: 5

Question: And the EC50 [18]?
Answer: > 5000 nM

Question: Which Emax [9] does the source give for `O=C(Nc1ccc(Cl)c(Cl)c1)c1ccco1` here?
Answer: 135%

Question: What about the EC50 [18] of the same compound?
Answer: > 5000 nM

Question: With `COc1cc(NC(=O)c2ccccn2)ccc1F` as the compound, how does the Activity [2] read?
Answer: inactive

Question: And the fold change (FC) [20]?
Answer: 17.5

Question: And the Activity [5]?
Answer: inactive

Question: And the Activity [6]?
Answer: inactive

Question: What about the remaining at 1 h [7] of the same compound?
Answer: 3%

Question: And the fold change (FC) [21]?
Answer: 26.7

Question: And the Emax [9]?
Answer: 207%

Question: What about the EC50 [18] of the same compound?
Answer: 780 nM

Question: And the Fu (Plasma [10])?
Answer: 5.1%

Question: And the Emax [11]?
Answer: 107%

Question: And the Activity [22]?
Answer: inactive

Question: What about the remaining at 1 h [12] of the same compound?
Answer: 6.3%

Question: What about the Activity [14] of the same compound?
Answer: inactive

Question: And the EC50 [19]?
Answer: 370 nM

Question: And the Fu (Plasma [15])?
Answer: 6.5%

Question: And the Activity [17]?
Answer: inactive

Question: What does the source list for `O=C(Nc1cccc(Cl)c1)c1ccccn1`?
Answer: fold change (FC) [20]: 18.1; fold change (FC) [21]: 31.4; Emax [9]: 227%; EC50 [18]: 1100 nM; Emax [11]: 124%; EC50 [19]: 290 nM

Question: Which results are given for `COc1ccc(NC(=O)c2ccccn2)cc1OC`?
Answer: Emax [9]: 164%; EC50 [18]: > 5000 nM; Emax [11]: 102%; EC50 [19]: 2400 nM

Question: Which results are given for `COc1nc(NC(=O)c2ccccn2)ccc1Cl`?
Answer: Emax [9]: 95%; EC50 [18]: > 5000 nM

Question: With `COc1cc(NC(=O)c2ccccn2)ccc1Cl` as the compound, how does the CL/F [1] read?
Answer: 894 mL/min/kg

Question: And the Activity [2]?
Answer: inactive

Question: What about the AUC (Plasma [3]) of the same compound?
Answer: 173 ng·h/mL

Question: What about the Cmax [4] of the same compound?
Answer: 1580 ng/mL

Question: And the fold change (FC) [20]?
Answer: 28.1

Question: What about the Activity [5] of the same compound?
Answer: 5.1 µM

Question: What about the Activity [6] of the same compound?
Answer: inactive

Question: What about the remaining at 1 h [7] of the same compound?
Answer: 5.3%

Question: And the fold change (FC) [21]?
Answer: 35.3

Question: And the t1/2 (Plasma [8])?
Answer: 114 min

Question: And the Emax [9]?
Answer: 182%

Question: And the Fu (Plasma [10])?
Answer: 2.2%

Question: What about the Emax [11] of the same compound?
Answer: 109%

Question: And the fold change (FC) [22]?
Answer: 2.7

Question: And the remaining at 1 h [12]?
Answer: 1.8%

Question: And the Cmax (Plasma [13])?
Answer: 154 ng/mL

Question: And the Activity [14]?
Answer: inactive

Question: What about the Fu (Plasma [15]) of the same compound?
Answer: 2.4%

Question: What about the AUC [16] of the same compound?
Answer: 705 ng·h/mL

Question: And the t1/2 (Brain)?
Answer: 9 min

Question: What about the Activity [17] of the same compound?
Answer: inactive

Question: Which EC50 [18] does the source give for `O=C(Nc1ccc(Cl)c(Cl)c1)c1ccccc1` here?
Answer: > 10000 nM

Question: Which fold change (FC) [21] does the source give for `O=C(Nc1ccccc1)[C@]12C[C@H]1/C(=N\O)c1ccccc1O2` here?
Answer: 8.8

Question: What about the Emax [9] of the same compound?
Answer: 251%

Question: What about the Emax [11] of the same compound?
Answer: 88%

Question: What about the EC50 [19] of the same compound?
Answer: 2030 nM

Question: What does the source list for `COc1ccc(NC(=O)c2ccccn2)cc1Cl`?
Answer: fold change (FC) [20]: 7.2; fold change (FC) [21]: 12; Emax [9]: 161%; EC50 [18]: 1100 nM; Emax [11]: 108%; EC50 [19]: 740 nM

Question: With `O=C(Nc1ccc(Cl)c(C(F)(F)F)c1)c1ccccn1` as the compound, how does the fold change (FC) [20] read?
Answer: 1.8

Question: And the fold change (FC) [21]?
Answer: 2.1

Question: What about the Emax [9] of the same compound?
Answer: 47%

Question: And the EC50 [18]?
Answer: 2100 nM

Question: What about the Emax [11] of the same compound?
Answer: 41%

Question: And the EC50 [19]?
Answer: 1700 nM

Question: For `O=C(Nc1ccc(Cl)c(Cl)c1)C1CCCCC1`, which EC50 [18] is on record?
Answer: > 10000 nM

Question: Which results are given for `O=C(Nc1cccc(OC(F)(F)F)c1)c1ccccn1`?
Answer: remaining at 1 h [7]: 22%; Emax [9]: 132%; Fu (Plasma [10]): 0.8%; Emax [11]: 75%; remaining at 1 h [12]: 20%; Fu (Plasma [15]): 1.6%

Question: Which remaining at 1 h [7] does the source give for `O=C(Nc1cccc(C(F)(F)F)c1)c1ccccn1` here?
Answer: 26%

Question: What about the Emax [9] of the same compound?
Answer: 150%

Question: And the Fu (Plasma [10])?
Answer: 1.3%

Question: And the Emax [11]?
Answer: 81%

Question: What about the remaining at 1 h [12] of the same compound?
Answer: 19%

Question: What about the Fu (Plasma [15]) of the same compound?
Answer: 2.9%

Question: With `O=C(Nc1ccc(Cl)c(Cl)c1)c1ccccn1` as the compound, how does the Emax [9] read?
Answer: 80%

Question: And the EC50 [18]?
Answer: 1400 nM

Question: Which fold change (FC) [20] does the source give for `O=C(Nc1ccc(F)c(C(F)(F)F)c1)c1ccccn1` here?
Answer: 2.1

Question: And the fold change (FC) [21]?
Answer: 2.7

Question: What about the Emax [9] of the same compound?
Answer: 54%

Question: What about the EC50 [18] of the same compound?
Answer: 1500 nM

Question: What about the Emax [11] of the same compound?
Answer: 42%

Question: And the EC50 [19]?
Answer: 1000 nM

Question: For `COc1cc(NC(=O)c2ccccn2)ncn1`, which EC50 [18] is on record?
Answer: > 10000 nM

Question: And the EC50 [19]?
Answer: > 10000 nM

Question: With `O=C(Nc1ccc(Cl)c(Cl)c1)c1cnccn1` as the compound, how does the EC50 [18] read?
Answer: > 10000 nM

Question: With `O=C(Nc1ccc(Cl)c(Cl)c1)c1ccsc1` as the compound, how does the EC50 [18] read?
Answer: > 10000 nM

Question: With `Cc1cc(NC(=O)c2ccco2)ccc1Br` as the compound, how does the fold change (FC) [20] read?
Answer: 4.3

Question: What about the EC50 [18] of the same compound?
Answer: > 5000 nM

Question: With `N#Cc1ccc(NC(=O)c2ccccn2)cc1C(F)(F)F` as the compound, how does the EC50 [18] read?
Answer: > 10000 nM

Question: And the EC50 [19]?
Answer: > 10000 nM

Question: With `O=C(Nc1cccc(C(F)(F)F)n1)c1ccccn1` as the compound, how does the EC50 [18] read?
Answer: > 10000 nM

Question: What about the EC50 [19] of the same compound?
Answer: > 10000 nM

Question: For `O=C(Nc1ccc(Cl)c(Cl)c1)c1ccno1`, which EC50 [18] is on record?
Answer: > 10000 nM

Question: For `Cn1cccc1C(=O)Nc1ccc(Cl)c(Cl)c1`, which EC50 [18] is on record?
Answer: > 10000 nM

Question: With `COc1cc(NC(=O)c2ccccn2)ccc1C` as the compound, how does the fold change (FC) [20] read?
Answer: 16.8

Question: And the fold change (FC) [21]?
Answer: 35.3

Question: What about the Emax [9] of the same compound?
Answer: 178%

Question: And the EC50 [18]?
Answer: 560 nM

Question: And the Emax [11]?
Answer: 121%

Question: And the EC50 [19]?
Answer: 210 nM

Question: With `O=C(Nc1ccc(Cl)c(Cl)c1)c1ccc(Br)o1` as the compound, how does the Emax [9] read?
Answer: 62%

Question: What about the EC50 [18] of the same compound?
Answer: 4100 nM

Question: What does the source list for `O=C(Nc1ccc(Cl)c(Cl)c1)c1ccncn1`?
Answer: Emax [9]: 83%; EC50 [18]: 2800 nM

Question: For `O=C(Nc1ccc(Cl)c(Cl)c1)c1cc2ccccc2o1`, which EC50 [18] is on record?
Answer: > 10000 nM
